Experiment [1] concerns the target T1, 4-hydroxy-tetrahydrodipicolinate synthase (Bacillus subtilis (strain 168), UniProt Q04796).
T1 sequence (Q04796 whole entry): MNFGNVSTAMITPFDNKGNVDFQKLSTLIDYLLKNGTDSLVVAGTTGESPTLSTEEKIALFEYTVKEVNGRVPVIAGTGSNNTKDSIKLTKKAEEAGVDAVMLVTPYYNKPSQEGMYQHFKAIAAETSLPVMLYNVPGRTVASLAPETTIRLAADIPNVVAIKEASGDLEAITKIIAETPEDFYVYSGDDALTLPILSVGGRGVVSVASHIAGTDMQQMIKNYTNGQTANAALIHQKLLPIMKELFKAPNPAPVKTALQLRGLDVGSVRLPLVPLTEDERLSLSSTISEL
In words: Inhibition of Bacillus subtilis DHDPS.

Experiment [2] concerns the target T2, 4-hydroxy-tetrahydrodipicolinate synthase (Escherichia coli K-12, UniProt P0A6L2).
T2 sequence (P0A6L2 whole entry): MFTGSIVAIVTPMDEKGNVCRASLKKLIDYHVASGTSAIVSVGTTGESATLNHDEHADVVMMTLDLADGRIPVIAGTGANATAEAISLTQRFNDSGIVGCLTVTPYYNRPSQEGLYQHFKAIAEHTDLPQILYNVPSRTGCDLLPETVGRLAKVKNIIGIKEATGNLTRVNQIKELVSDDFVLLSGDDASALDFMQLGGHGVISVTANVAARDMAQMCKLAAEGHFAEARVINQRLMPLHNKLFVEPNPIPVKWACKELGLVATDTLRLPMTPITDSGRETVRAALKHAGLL
The experiment is described as follows: Inhibition of Escherichia coli DHDPS.

Experiment [3] has as its target T3, 4-hydroxy-tetrahydrodipicolinate synthase (Escherichia coli K-12) (UniProt P0A6L2).
T3 sequence (whole entry): T2 sequence (P0A6L2 whole entry)
The experiment is described as follows: Ratio of Kinact to Ki(app) for Escherichia coli recombinant DHDPS. The procedure, abridged:
(§1)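 Recombinant E. coli DHDPS, purified, pre-incubated with inhibitor for various times before activity measurement in a coupled assay with E. coli DHDPR (modified coupled assay) at 30 °C; inhibitor range 0.1–250 mM across compounds. Each decay curve was fitted to give kobs; kobs versus [I] was fitted to give kinact and Ki(app); the second-order rate constant is kinact/Ki(app).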

For experiment [4], the target named is T3, 4-hydroxy-tetrahydrodipicolinate synthase (Escherichia coli K-12). The experiment is described as follows: (§2) Inhibition of Escherichia coli recombinant DHDPS overexpressed with DHDPR assessed as residual activity by modified coupled assay. Particulars: TDE = time-dependent effect. The procedure, abridged: as §1
The target in experiment [5] is T2, 4-hydroxy-tetrahydrodipicolinate synthase. The experiment is described as §2. Particulars: read-out: Ki(app). An outline of the steps:
as §1

In experiment [6] the target is T3, 4-hydroxy-tetrahydrodipicolinate synthase (Escherichia coli K-12). In words: Inactivation of Escherichia coli recombinant DHDPS. The procedure, abridged:
as §1

The nature of experiment [7]: Inhibition of succinyl co-transferase. The following applies: read-out: Ki(app).
In experiment [8] the target is T3, 4-hydroxy-tetrahydrodipicolinate synthase (Escherichia coli K-12). In words: Inhibition of Escherichia coli recombinant DHDPS overexpressed with DHDPR assessed as residual activity at 2 mM within 6 min by modified coupled assay. An outline of the steps:
as §1

Structures are written as SMILES. Active and inactive are the calls of the source. No cut-off for these calls is given here.

In the case of `O=C(O)C(=O)CCCC(=O)C(=O)O`, in experiment [1], the Ki stood at 160 µM.
Compound `CCCC(=O)C(=O)O` yielded a Ki in experiment [2] of 700 µM.
For `CCOC(=O)/C=C/C(=O)CCC(=O)OCC`, in experiment [3], the Ratio stood at 0.11 M⁻¹ s⁻¹. The Activity entry in experiment [4] is “tde”. Also, in experiment [5], the Ki is 10900 µM. In experiment [6], the Kinact was 1.2 ×10⁻³ /s.
Turning to `O=C(O)/C=C/C(=O)/C=C/C(=O)O`, in experiment [3], the Ratio came out at 1.2 M⁻¹ s⁻¹. Further, the Activity entry in experiment [4] was “tde”. The Ki was determined as 1630 µM in experiment [5] and 530 µM in experiment [7]. The Kinact in experiment [6] came out at 1.9 ×10⁻³ /s.
In turn, `O=CC(=O)O` [GLYOXYLATE] returned a Ki in experiment [2] of 16 µM.
Take `CCOC(=O)/C=C/C(=O)/C=C/C(=O)OCC`: the Ratio in experiment [3] was 5.9 M⁻¹ s⁻¹. For the same compound, the Ki in experiment [5] is 4950 µM. Also, the Kinact in experiment [6] is 29 ×10⁻³ /s. Further, in experiment [8], the outcome was Active.
`CCC(=O)C(=O)O` showed a Ki in experiment [2] of 830 µM.
Same read-out and setting: the same measure for `O=C(O)C(=O)CF`: 220 µM.
With `O=C(O)/C=C/C(=O)CCC(=O)O`, the Ratio in experiment [3] turned out to be 0.12 M⁻¹ s⁻¹. Moreover, the Activity result in experiment [4] is “tde”. In experiment [5], the Ki was 32400 µM. Also, the Kinact in experiment [6] stood at 4.1 ×10⁻³ /s.
